Sampled rows, rich in hits. Any-hit rate of the full collection: about 1.7%.
C-LANA FP: inhibitors of KSHV C-LANA binding to DNA, primary screen, biochemical, fluorescence polarization, FAM-LBS DNA, MBP-C-LANA, single point; Kaposi's sarcoma herpesvirus LANA C-terminal domain (residues 932-1162) DNA binding; inhibition, % at 9 µM; hit rate 0.078% among 340,000;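 active means highest replicate inhibition at or above 60% at 9 µM, even if other replicates fall short; inactive means all replicates below 60% inhibition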;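 further: 0% = neutral control wells and 100% = 4 µM acridine orange control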
CAL PDZ FP-1: untagged CAL PDZ binding inhibitors, primary screen, biochemical, fluorescence polarization, HTS; Golgi-associated PDZ and coiled-coil motif-containing protein (Homo sapiens), Q9HD26; purified CAL PDZ, TMR-peptide fluorescence polarization, 1 h; inhibition, % at 24.9 µM; hit rate 0.92% among 300,000;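 active means mean inhibition of at least 30% with at least half of replicates also reaching 30%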;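 further: 0% = DMSO neutral control and 100% = excess unlabeled competitor peptide PRC23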
A3G deaminase: APOBEC3G DNA deaminase inhibitors, primary screen, biochemical, fluorescence, single-stranded DNA substrate, uHTS | AID 493012, 2011 | DNA dC->dU-editing enzyme APOBEC-3G (Homo sapiens), Q9HC16 | recombinant A3G, ssDNA deamination FAM/TAMRA fluorescence | inhibition, % at 20 µM | hit rate 0.28% among 330,000;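 active means inhibition of at least 40% at 20 µM, with no more than 30% in the related APOBEC3A deaminase screen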;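 further: plate controls were DMSO wells with A3G for no effect and wells lacking A3G enzyme for full effect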
A3A deaminase: APOBEC3A ssDNA deaminase inhibitors, primary screen, selectivity assay for APOBEC3G inhibitor project, biochemical, FAM/TAMRA oligo cleavage fluorescence; DNA dC->dU-editing enzyme APOBEC-3A (Homo sapiens), P31941; recombinant A3A, FAM/TAMRA ssDNA deamination fluorescence; inhibition, % at 20 µM; hit rate 0.41% among 330,000; AID 493011, 2011;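 active means at least 40% inhibition at 20 µM here, with at most 30% in a related deaminase screen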;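 further: plate controls were A3A with DMSO for no effect and wells lacking A3A enzyme for full effect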
Target sequence (P31941 whole entry, looked up): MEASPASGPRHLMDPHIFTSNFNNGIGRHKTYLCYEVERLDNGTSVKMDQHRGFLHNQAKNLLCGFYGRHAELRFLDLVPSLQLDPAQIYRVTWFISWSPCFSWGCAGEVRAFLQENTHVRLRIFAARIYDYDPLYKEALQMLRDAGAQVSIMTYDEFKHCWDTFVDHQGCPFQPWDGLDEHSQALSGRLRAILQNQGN
Keap1-Nrf2 PPI: Keap1-Nrf2 protein-protein interaction inhibitors, primary screen, biochemical, fluorescence polarization, single point | Kelch-like ECH-associated protein 1 (Homo sapiens), Q14145 | Keap1 Kelch-Nrf2 peptide fluorescence polarization, 1536-well | inhibition, % at 9.4 µM | hit rate 0.15% among 340,000; in the data active means inhibition above about 12%;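 further: human Keap1 Kelch domain with fluorescein labeled Nrf2 9mer peptide probe; 0% = neutral control wells and 100% = peptide positive control; higher means more block of Keap1 binding to Nrf2 peptide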
CAL PDZ FP-2: CAL PDZ peptide-binding inhibitors, primary screen, biochemical, fluorescence polarization, Cer-tagged CAL PDZ, HTS. Golgi-associated PDZ and coiled-coil motif-containing protein (Homo sapiens), Q9HD26. purified CAL PDZ, TMR-peptide fluorescence polarization, 1 h. inhibition, % at 20 µM. hit rate 0.02% among 330,000. AID 504414, 2011;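 active means highest replicate inhibition of at least 40%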;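 further: plate controls were DMSO neutral control wells for no effect and unlabeled competitor peptide control wells for full effect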
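Test system: tagged CAL PDZ domain / Buffer or medium: sodium phosphate/NaCl buffer pH 7.4 with TCEP, IgG, Thesit / Reagent: TMR-labelled reporter peptide T*-PRC34 bound in PDZ groove / Compound dosing: single point, 20 µM / Schedule: 1 h incubation at room temperature before polarization reading / Technique: fluorescence polarization (mP) / Benchmarks: unlabelled peptide, DMSO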
A3G conf: APOBEC3G deaminase inhibitor retest, confirmation, biochemical, fluorescence, single-stranded DNA substrate, single concentration; shares compounds with A3G deaminase; hit rate 72% among 890; inhibition, % at 20 µM; AID 493152, 2011; recombinant A3G ssDNA deaminase, UDG/FAM-TAMRA fluorescence;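 active means inhibition reaching a set limit in any replicate at 20 µM, the limit being 80% of the first screen's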
UDG A3G counter: E. coli UDG inhibitors, confirmation, counter-screen for APOBEC3G inhibitor project, biochemical, single concentration, fluorescence, FAM/TAMRA oligo | inhibition, % at 20 µM | AID 504715, 2011 | 710 tested, under 10 active | shares compounds with A3G deaminase | UDG counterscreen;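 active means compounds giving 40% or more inhibition at 20 µM in any one of the three replicates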;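 further: plate controls were DMSO wells with UDG and oligo for no effect and DMSO wells lacking both for full effect; inhibitors lower the FAM signal released by uracil excision and alkaline cleavage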
Target sequence (P12295 whole entry, looked up): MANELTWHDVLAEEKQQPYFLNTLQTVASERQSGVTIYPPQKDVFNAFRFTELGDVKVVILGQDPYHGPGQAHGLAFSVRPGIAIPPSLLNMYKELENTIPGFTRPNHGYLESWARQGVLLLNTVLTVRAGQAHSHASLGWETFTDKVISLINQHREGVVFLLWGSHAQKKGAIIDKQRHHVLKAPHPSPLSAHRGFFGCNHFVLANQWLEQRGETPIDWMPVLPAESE
* = called active by the depositor; x = no result given.

SMILES	C-LANA FP	CAL PDZ FP-1	A3G deaminase	A3A deaminase	Keap1-Nrf2 PPI	CAL PDZ FP-2	A3G conf	UDG A3G counter
Cc1ccc(NC(=O)c2ccc(S(=O)(=O)N3CCCCCC3)cc2)nc1	1	1	-4	0	1	-4	x	x
Cc1ccc(NC(=O)Cn2sc3nc(C)cc(C)c3c2=O)c(Cl)c1	-12	2	72*	-8	3	-1	92*	-1
Cc1nc2ccccc2n1CCC(=O)O	0	-2	-2	1	-3	0	x	x
COc1ccc(-n2c(=O)c3c4c(sc3n3c(=S)[nH]nc23)CCC4)cc1	-1	8	31	-8	0	0	x	x
Cc1ccc(-c2nc3ccc([N+](=O)[O-])cc3[nH]2)cc1	-1	x	-4	-1	-1	-1	x	x
O=C(NCc1cccc(C(F)(F)F)c1)c1ccc2c(c1)OCO2	-1	-1	14	2	1	0	x	x
S=c1[nH]nc(-c2cccc(Br)c2)o1	4	-3	0	-5	-1	-1	x	x
Nc1cc(S(=O)(=O)Nc2ccc(Cl)cc2)ccc1N1CCOCC1	1	-3	46*	2	3	-3	17*	-4
CC1(C)Cc2ccccc2-c2n[nH]c(=S)n21	1	-2	56*	-8	-1	1	90*	-4
COc1ccc(C(=O)CC(=O)C(=O)Nc2ccccc2Cl)cc1	-1	-5	x	x	-6	-1	x	x
O=S(=O)(Cc1ccccc1)N=Nc1c(O)[nH]c2ccc(Br)cc12	-1	82*	51*	-1	-4	0	68*	-3
CCCCC(=O)N(Cc1ccc(-c2ccccc2-c2nn[nH]n2)cc1)[C@H](C(=O)O)C(C)C	x	x	-8	-2	x	x	x	x
Cc1c2ccccc2nc2ccccc12	2	12	-5	8	-1	0	x	x
O=C(Nc1ccc(NC(=O)c2ccco2)c(Cl)c1)c1ccccc1	1	x	4	3	0	0	x	x
Cc1ccc(C(c2nnnn2CS(=O)(=O)c2ccc(C)cc2)N2CCN(c3ncccn3)CC2)cc1 (centres undefined)	-1	-2	71*	1	4	-1	2	x
Cc1nc2scc(-c3ccccc3)c2c(=O)n1N=C1C=CC(=O)C=C1	x	x	65*	-1	x	x	93*	2
Cc1cc(C)c2c(=O)n(CC(=O)Nc3ccc(Cl)cc3)sc2n1	-2	-4	82*	-7	2	-3	93*	0
O=c1c2ccccc2cnn1Cc1n[nH]c(=S)n1-c1ccc(Cl)cc1	0	-1	42*	-2	-5	0	77*	-3
CC(=O)Oc1ccc(N2C(=O)C3C(C2=O)C2(C)C=CC3(C)O2)cc1 (centres undefined)	x	x	47*	0	x	x	49*	x
O=c1[nH]cnc2onc(-c3ccc(F)cc3)c12	4	-2	-2	-1	2	-1	x	x
O=C(COc1ccc(Br)cc1)OCC(=O)N1CCOCC1	1	x	2	0	-2	0	x	x

Screens deposited in PubChem by several laboratories.
